Results as given in ChEMBL document CHEMBL1255494, “In vivo comparison of the pharmacodynamic targets for echinocandin drugs against Candida species” (Antimicrob Agents Chemother, 2010).
Converted amounts (≈) assume the structure as drawn. *1 amine or outer side, *2 acyl side, *3 side chain or, on linkers, in order; H or OH if unused. Where a SMILES comes first, the peptide text is derived from it. Bridges are numbered along the chain shown (N, C = ends). [ ]: non-standard residue; d: D form. The star is where a group is joined. hTyr(3S-OH,4S-OH,3'-OSO3H) = N[C@H](C(=O)O)[C@H](O)[C@@H](O)c1ccc(O)c(OS(=O)(=O)O)c1; Orn(4R-OH,5R-OH) = O=C([C@H](C[C@@H](O)[C@@H](O)N[*:3])N[*:1])[*:2]; Pro(3S-OH,4S-Me) = C[C@H]1CN[C@H](C(=O)O)[C@H]1O; X1 = CCCCCOc1ccc(-c2cc(-c3ccc(C(=O)*)cc3)no2)cc1; Gln(3R-OH) = NC(=O)C[C@@H](O)[C@H](N)C(=O)O; Hyp = O=C(O)[C@@H]1C[C@@H](O)CN1

How the values were obtained:
Candida parapsilosis [1] = experiment: Antifungal activity against Candida parapsilosis 20423.078 after 24 hrs; format: functional; details: Lodderomyces parapsilosis, 20423.078, 24 h
Procedure, shortened: (§1)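 MICs by CLSI M27-A3 broth dilution in RPMI 1640, inoculum 0.5 × 10³ to 2.5 × 10³ cells/ml, 35°C. Read visually at 24 h as the lowest concentration giving ≥50% growth reduction versus control. Run on three occasions in duplicate and reported as the mean. C. krusei ATCC 6258 and C. parapsilosis ATCC 22019 served as QC strains.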

Nakaseomyces glabratus [2] = experiment: Antifungal activity against Candida glabrata 32930 after 24 hrs; format: functional; details: Nakaseomyces glabratus, 32930, 24 h
Procedure, shortened: (§2)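 Broth microdilution per CLSI M27-A3 in RPMI 1640; inoculum 0.5 × 10³ to 2.5 × 10³ cells/ml, 35°C. […] Three separate occasions in duplicate, mean reported; C. krusei ATCC 6258 and C. parapsilosis ATCC 22019 as daily QC.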

[3] = Ratio of fAUC (0 to 24 hrs) in Candida albicans infected neutropenic ICR Swiss mouse to MIC for Candida albicans at static dose after 24 hrs; format: functional
Candida parapsilosis [4] = experiment: Antifungal activity against Candida parapsilosis 20385.079 after 24 hrs; format: functional; details: Lodderomyces parapsilosis, 20385.079, 24 h; procedure, shortened: as §1
Nakaseomyces glabratus [5] = experiment: Antifungal activity against Candida glabrata 513 after 24 hrs; format: functional; details: Nakaseomyces glabratus, 513, 24 h; procedure, shortened: as §2
Nakaseomyces glabratus [6] = experiment: Antifungal activity against Candida glabrata 34341 after 24 hrs; format: functional; details: Nakaseomyces glabratus, 34341, 24 h; procedure, shortened: as §1
Candida parapsilosis [7] = experiment: Antifungal activity against Candida parapsilosis 20477.048 after 24 hrs; format: functional; details: Lodderomyces parapsilosis, 20477.048, 24 h; procedure, shortened: as §1
Nakaseomyces glabratus [8] = experiment: Fungistatic activity against Candida glabrata infected in neutropenic ICR Swiss mouse after 24 hrs; format: functional
Procedure, shortened: (§3)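 Female ICR Swiss mice, neutropenic via cyclophosphamide s.c. (150 mg/kg day −4, 100 mg/kg day −1 and day +2), infected by tail-vein injection of clinical isolates 2 h before therapy. Intraperitoneal dosing every 24 h for 4 days, 4–6 dose levels from 0.078 to 160 mg/kg, 3 mice per regimen. Kidney CFU counted at 96 h. Sigmoid dose-effect fit gives static dose and 1 log kill dose relative to burden at start of therapy.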

[9] = Ratio of fAUC (0 to 24 hrs) in Candida parapsilosis infected neutropenic ICR Swiss mouse to MIC for Candida parapsilosis at static dose after 24 hrs; format: functional
Candida parapsilosis [10] = experiment: Antifungal activity against Candida parapsilosis infected in ICR Swiss mouse assessed log reduction in bacterial count […]; format: functional; procedure, shortened: as §3
Mus musculus = experiment: Protein binding in Candida albicans infected neutropenic ICR Swiss mouse at 80 mg/kg, ip; format: ADME, organism-based; set-up: dose 80 mg/kg, route intraperitoneal; details: in vivo
Candida parapsilosis [11] = experiment: Antifungal activity against Candida parapsilosis 20511.092 after 24 hrs; format: functional; details: Lodderomyces parapsilosis, 20511.092, 24 h; procedure, shortened: as §1
Candida albicans [12] = experiment: Antifungal activity against Candida albicans K1 after 24 hrs; format: functional; details: K1, 24 h; procedure, shortened: as §2
[13] = Ratio of fAUC (0 to 24 hrs) in Candida albicans infected neutropenic ICR Swiss mouse to MIC for Candida albicans at 1 log kill dose after 24 hrs; format: functional
[14] = AUC (0 to 24 hrs) in Candida albicans infected neutropenic ICR Swiss mouse at 20 mg/kg, ip; format: ADME, organism-based; set-up: time < 24 hr, dose 20 mg/kg, route intraperitoneal; details: plasma
Procedure, shortened: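 Neutropenic female ICR Swiss mice (cyclophosphamide sc at 150 mg/kg on day −4, 100 mg/kg on day −1 and day +2) infected iv via tail vein with Candida; single ip doses of 5, 20 or 80 mg/kg. Serum drawn from 3 mice per time point at eight time points and assayed by microbiologic assay (C. albicans K1) or […]. Noncompartmental analysis; AUC by trapezoidal rule.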

Candida parapsilosis [15] = experiment: Antifungal activity against Candida parapsilosis 20450.096 after 24 hrs; format: functional; details: Lodderomyces parapsilosis, 20450.096, 24 h; procedure, shortened: as §1
[16] = Ratio of AUC (0 to 24 hrs) in Candida glabrata infected neutropenic ICR Swiss mouse to MIC for Candida glabrata at 1 log kill dose after 24 hrs; format: functional
Procedure, shortened: (§4)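 Neutropenic mice were infected iv and treated 2 h later. Four to six ip dose levels (0.078–160 mg/kg) were given every 24 h for 4 days, 3 mice per regimen. Kidney CFU were counted at 96 h. A sigmoid dose-effect model gave the static and 1-log-kill doses relative to burden at therapy start.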

Candida parapsilosis [17] = experiment: Antifungal activity against Candida parapsilosis 20562.03 after 24 hrs; format: functional; details: Lodderomyces parapsilosis, 20562.03, 24 h; procedure, shortened: as §1
Candida parapsilosis [18] = experiment: Antifungal activity against Candida parapsilosis 20477.078 after 24 hrs; format: functional; details: Lodderomyces parapsilosis, 20477.078, 24 h; procedure, shortened: as §1
[19] = Ratio of AUC (0 to 24 hrs) in Candida albicans infected neutropenic ICR Swiss mouse to MIC for Candida albicans at 1 log kill dose after 24 hrs; format: functional; procedure, shortened: as §4
[20] = Ratio of AUC (0 to 24 hrs) in Candida parapsilosis infected neutropenic ICR Swiss mouse to MIC for Candida parapsilosis at static dose after 24 hrs; format: functional; procedure, shortened: as §4
[21] = Ratio of AUC (0 to 24 hrs) in Candida albicans infected neutropenic ICR Swiss mouse to MIC for Candida albicans at static dose after 24 hrs; format: functional; procedure, shortened: as §4
Nakaseomyces glabratus [22] = experiment: Antifungal activity against Candida glabrata infected in neutropenic ICR Swiss mouse assessed log reduction in bacterial count […]; format: functional; procedure, shortened: as §3
Nakaseomyces glabratus [23] = experiment: Antifungal activity against Candida glabrata 33616 after 24 hrs; format: functional; details: Nakaseomyces glabratus, 33616, 24 h; procedure, shortened: as §1
Candida parapsilosis [24] = experiment: Fungistatic activity against Candida parapsilosis infected in neutropenic ICR Swiss mouse after 24 hrs; format: functional; procedure, shortened: as §3
Candida albicans [25] = experiment: Antifungal activity against Candida albicans 98-210 after 24 hrs; format: functional; details: 98-210, 24 h; procedure, shortened: as §2
Candida albicans [26] = experiment: Antifungal activity against Candida albicans 98-17 after 24 hrs; format: functional; details: 98-17, 24 h; procedure, shortened: as §1
[27] = Ratio of AUC (0 to 24 hrs) in Candida parapsilosis infected neutropenic ICR Swiss mouse to MIC for Candida parapsilosis at 1 log kill dose after 24 hrs; format: functional; procedure, shortened: as §4
Candida parapsilosis [28] = experiment: Antifungal activity against Candida parapsilosis 20553.009 after 24 hrs; format: functional; details: Lodderomyces parapsilosis, 20553.009, 24 h; procedure, shortened: as §1
Candida parapsilosis [29] = experiment: Antifungal activity against Candida parapsilosis 20489.085 after 24 hrs; format: functional; details: Lodderomyces parapsilosis, 20489.085, 24 h; procedure, shortened: as §2
Candida orthopsilosis = experiment: Antifungal activity against Candida orthopsilosis 20577.055 after 24 hrs; format: functional; details: Lodderomyces orthopsilosis, 20577.055, 24 h; procedure, shortened: as §1
[30] = Ratio of AUC (0 to 24 hrs) in Candida glabrata infected neutropenic ICR Swiss mouse to MIC for Candida glabrata at static dose after 24 hrs; format: functional; procedure, shortened: as §4
Nakaseomyces glabratus [31] = experiment: Antifungal activity against Candida glabrata infected in ICR Swiss mouse; format: functional; procedure, shortened: as §3
Nakaseomyces glabratus [32] = experiment: Antifungal activity against Candida glabrata 33609 after 24 hrs; format: functional; details: Nakaseomyces glabratus, 33609, 24 h; procedure, shortened: as §2
Nakaseomyces glabratus [33] = experiment: Antifungal activity against Candida glabrata 5592 after 24 hrs; format: functional; details: Nakaseomyces glabratus, 5592, 24 h; procedure, shortened: as §2
Candida parapsilosis [34] = experiment: Antifungal activity against Candida parapsilosis 20435.057 after 24 hrs; format: functional; details: Lodderomyces parapsilosis, 20435.057, 24 h; procedure, shortened: as §1
Candida albicans [35] = experiment: Antifungal activity against Candida albicans infected in ICR Swiss mouse assessed as log reduction in bacterial count […]; format: functional; procedure, shortened: as §3

## CCCCCOc1ccc(-c2cc(-c3ccc(C(=O)N[C@H]4C[C@@H](O)[C@@H](O)NC(=O)[C@@H]5[C@@H](O)[C@@H](C)CN5C(=O)[C@H]([C@H](O)CC(N)=O)NC(=O)[C@H]([C@H](O)[C@@H](O)c5ccc(O)c(OS(=O)(=O)O)c5)NC(=O)[C@@H]5C[C@@H](O)CN5C(=O)[C@H]([C@@H](C)O)NC4=O)cc3)no2)cc1 [MICAFUNGIN] (X1-[Orn(4R-OH,5R-OH)]T[Hyp][hTyr(3S-OH,4S-OH,3'-OSO3H)][Gln(3R-OH)][Pro(3S-OH,4S-Me)]; lactam 1-C)
Candida parapsilosis [1]
  MIC: 0.5 µg/mL (≈ 0.394 µM)
Nakaseomyces glabratus [2]
  MIC: 0.008 µg/mL (≈ 0.0063 µM)
[3]
  Ratio: 12.7
Candida parapsilosis [4]
  MIC: 0.5 µg/mL (≈ 0.394 µM)
Nakaseomyces glabratus [5]
  MIC: 0.016 µg/mL (≈ 0.0126 µM)
Nakaseomyces glabratus [6]
  MIC: 0.06 µg/mL (≈ 0.0472 µM)
Candida parapsilosis [7]
  MIC: 0.5 µg/mL (≈ 0.394 µM)
Nakaseomyces glabratus [8]
  Activity: 2.47 mg/kg
[9]
  Ratio: 4.95
Candida parapsilosis [10]
  Activity: 55.8 mg/kg
Mus musculus
  Activity: 99.75%
Candida parapsilosis [11]
  MIC: 0.25 µg/mL (≈ 0.197 µM)
Candida albicans [12]
  MIC: 0.016 µg/mL (≈ 0.0126 µM)
[13]
  Ratio: 25.2
[14]
  AUC(0-t) at 24 h: 520 µg·h/mL
Candida parapsilosis [15]
  MIC: 0.25 µg/mL (≈ 0.197 µM)
[16]
  Ratio: 3778
Candida parapsilosis [17]
  MIC: 0.5 µg/mL (≈ 0.394 µM)
Candida parapsilosis [18]
  MIC: 0.5 µg/mL (≈ 0.394 µM)
[19]
  Ratio: 10088
[20]
  Ratio: 1981
[21]
  Ratio: 5299
Nakaseomyces glabratus [22]
  Activity: 5.88 mg/kg
Nakaseomyces glabratus [23]
  MIC: 0.25 µg/mL (≈ 0.197 µM)
Candida parapsilosis [24]
  Activity: 32.3 mg/kg
Candida albicans [25]
  MIC: 0.016 µg/mL (≈ 0.0126 µM)
Candida albicans [26]
  MIC: 0.03 µg/mL (≈ 0.0236 µM)
[27]
  Ratio: 3090
Candida parapsilosis [28]
  MIC: 1 µg/mL (≈ 0.787 µM)
Candida parapsilosis [29]
  MIC: 0.12 µg/mL (≈ 0.0945 µM)
Candida orthopsilosis
  MIC: 0.25 µg/mL (≈ 0.197 µM)
[30]
  Ratio: 1542
Nakaseomyces glabratus [31]
  Emax: 5.4 log10 CFU/kidneys
Nakaseomyces glabratus [31]; Nakaseomyces glabratus
  ED50: 3 mg/kg
Nakaseomyces glabratus [32]
  MIC: 0.016 µg/mL (≈ 0.0126 µM)
Nakaseomyces glabratus [33]
  MIC: 0.016 µg/mL (≈ 0.0126 µM)
Candida parapsilosis [34]
  MIC: 0.5 µg/mL (≈ 0.394 µM)
Candida albicans [35]
  Activity: 5.63 mg/kg
